Screening data from PubChem.
Most compounds without a hit are left out; they make up all but 2.4% or so of the library.
TPT1 inhibitor – inhibitors of Candida albicans tRNA 2'-phosphotransferase TPT1 | recombinant caTPT1, FP RNA substrate dephosphorylation | inhibition, % at 5 µM | hit rate 0.81% among 300,000 | AID 1962;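 active = inhibition above the mean of all tested compounds plus 3 SD, set per screening campaign, cut at about 24% in these data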;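 also: plate controls were DMSO alone for no effect and ferristatin control at 100 nM for full effect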
HNF4A DNA FP – change in binding of human HNF4 alpha to DNA. hit rate 0.3% among 360,000. HNF4a-FITC DNA binding, fluorescence polarization, 1 h. activity change, % at 10 µM. P41235. AID 1224865; in the data active = activity change above about 30%, passing the limit was not always enough
Target sequence (P41235 whole entry, looked up): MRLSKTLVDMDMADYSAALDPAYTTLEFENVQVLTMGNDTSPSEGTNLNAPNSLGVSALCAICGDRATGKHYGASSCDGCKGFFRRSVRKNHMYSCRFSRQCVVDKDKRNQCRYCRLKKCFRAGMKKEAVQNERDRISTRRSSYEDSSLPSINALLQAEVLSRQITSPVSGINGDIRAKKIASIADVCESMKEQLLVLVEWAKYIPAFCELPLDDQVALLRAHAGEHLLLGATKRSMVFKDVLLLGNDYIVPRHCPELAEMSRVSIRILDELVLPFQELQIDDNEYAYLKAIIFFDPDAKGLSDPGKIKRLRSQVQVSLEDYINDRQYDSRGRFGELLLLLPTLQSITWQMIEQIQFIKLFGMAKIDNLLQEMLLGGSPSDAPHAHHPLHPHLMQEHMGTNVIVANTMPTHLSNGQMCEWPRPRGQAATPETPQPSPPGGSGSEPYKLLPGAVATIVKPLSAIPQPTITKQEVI
CSN deneddyl inh – CSN deneddylation inhibition; Q92905; Purified CSN, SCF-Nedd8-OG deneddylation, fluorescence polarization; inhibition, % at 12.5 µM; hit rate 0.38% among 360,000; AID 651999;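 active = pattern-corrected inhibition above about 35%, with an unprinted fluorescence ratio check between 0.5 and 1.5, limit read from the data, passing the limit was not always enough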;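 also: 0% = enzyme with substrate and 100% = substrate without enzyme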
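Test system: purified human Csn5 enzyme expressed in HEK293T cells. Amount: 0.24 nM enzyme. Reagent: SCFSkp2-Nedd8OG substrate at 10 nM final. Schedule: 90 min incubation of compound, enzyme and substrate at room temperature. Detection: fluorescence polarization. Read-out: % inhibition of substrate cleavage by Csn5.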
Rpn11 block – inhibitors of human proteasome Rpn11. O00487. human 26S proteasome, Ub4-pepOG fluorescence polarization; 20S core pre-blocked with epoxomicin. inhibition, % at 20 µM. hit rate 0.59% among 360,000. AID 588493;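 active = inhibition at 20 µM, scaled to each plate's controls, above about 33%, limit read from the data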
Rin1-Abl PPI inh – human Rin1-Abl interaction inhibition | TR-FRET Rin1/Abl binding, biochemical | inhibition, % at 7.35 µM | hit rate 0.4% among 360,000; in the data active = inhibition above about 5%, passing the limit was not always enough
Neddylation inh – blocks human cullin neddylation. inhibition, % at 25 µM. hit rate 0.58% among 360,000. TR-FRET cullin neddylation, biochemical; in the data active = inhibition above about 36%
TPT1 inh confirm – TPT1 (C. albicans) inhibition, confirmation | hit rate 74% among 2,400 | shares compounds with TPT1 inhibitor | recombinant caTPT1, fluorescence polarization, RNase T1 coupled | inhibition, % at 5 µM | AID 2149;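 active = inhibition above the primary screen limit, the mean inhibition of all tested compounds plus 3 SD, cut at about 25% in these data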
RNase T1 counter – counter-screen for TPT1 inhibitors: inhibitors of Aspergillus oryzae RNase T1 | AID 2153 | RNase T1 cleavage, fluorescence polarization, 1536-well | hit rate 83% among 2,400 | inhibition, % at 5 µM | shares compounds with TPT1 inhibitor;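 active = inhibition above the solvent-only control well mean plus 3 SD, limit set per screening run, cut at about 23% in these data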;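 also: plate controls were DMSO wells with enzyme for no effect and wells without RNase T1 for full effect; inhibitors block cleavage so intact labeled substrate keeps polarization high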
Target sequence (P00651 whole entry, looked up): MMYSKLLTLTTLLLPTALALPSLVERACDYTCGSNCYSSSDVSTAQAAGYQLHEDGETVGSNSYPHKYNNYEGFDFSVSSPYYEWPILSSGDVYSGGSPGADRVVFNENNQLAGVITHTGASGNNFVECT
Rpn11 inh conf – Rpn11 inhibition confirmation, single concentration | hit rate 29% among 1,900 | shares compounds with Rpn11 block | inhibition, % at 20 µM | purified human 26S proteasome, Ub4-pepOG fluorescence polarization; proteasome pretreated with epoxomicin
MMP-2 counter – counter-screen for RPN11 inhibitors: inhibition of human MMP-2; hit rate 4% among 1,900; inhibition, % at 20 µM; shares compounds with Rpn11 block; recombinant MMP-2, FRET peptide cleavage fluorescence;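 also: human MMP-2 activated beforehand with APMA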
Thrombin FP – counter-screen for RPN11 inhibitors: inhibition of bovine thrombin. shares compounds with Rpn11 block. bovine thrombin cleavage of Ub4-pepOG, fluorescence polarization. inhibition, % at 20 µM. hit rate 13% among 1,900. AID 602333;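 active = mean inhibition at least 40% at 20 µM, or signal 3 deviations below plate average, so some actives read negative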;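 also: plate controls were thrombin with DMSO for no effect and buffer wells lacking thrombin for full effect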
* marks the source's active call; other numbers are inactive results. Rule as the data show it, unless noted: active = inhibition above about 40%; inactive = the rest.

What do the screens show for `COc1ccc(/C=C2\Oc3cc(OCC(=O)N4CCC[C@H]4C(=O)O)ccc3C2=O)c(OC)c1`?
TPT1 inhibitor: 35*; HNF4A DNA FP: 24; CSN deneddyl inh: 14; Rpn11 block: 59*; Rin1-Abl PPI inh: -5; Neddylation inh: 3; TPT1 inh confirm: 81*; RNase T1 counter: 91*; Rpn11 inh conf: 142*; MMP-2 counter: -1; Thrombin FP: 87*

How did COc1cc(/C=C2/C(=O)NN(c3ccc(Cl)cc3)C2=O)cc(OC)c1O do in these assays?
TPT1 inhibitor: 97*; HNF4A DNA FP: 3; CSN deneddyl inh: 23; Rpn11 block: 63*; Rin1-Abl PPI inh: 1; Neddylation inh: 4; TPT1 inh confirm: 151*; RNase T1 counter: 154*; Rpn11 inh conf: 62*; MMP-2 counter: -53; Thrombin FP: 54*

What do the screens show for `CCOc1ccc(S(=O)(=O)N(CC(=O)N/N=C/c2ccc(-c3ccc([N+](=O)[O-])cc3)o2)c2ccccc2)cc1`?
TPT1 inhibitor: 39*; HNF4A DNA FP: -10; CSN deneddyl inh: 9; Rpn11 block: 58*; Rin1-Abl PPI inh: 0; Neddylation inh: -6; TPT1 inh confirm: 39*; RNase T1 counter: 52*; Rpn11 inh conf: 43*; MMP-2 counter: 74*; Thrombin FP: 19

What do the screens show for `O=C(N/N=C/C=C\c1ccccc1[N+](=O)[O-])c1cccs1`?
TPT1 inhibitor: -3; HNF4A DNA FP: -2; CSN deneddyl inh: -2; Rpn11 block: -2; Rin1-Abl PPI inh: -5; Neddylation inh: -35

How did C=CCc1cc(C)ccc1OCCOCCn1ccnc1 do in these assays?
TPT1 inhibitor: -5; HNF4A DNA FP: 5; CSN deneddyl inh: -1; Rpn11 block: -7; Rin1-Abl PPI inh: 4; Neddylation inh: 0

How did Cn1c(=O)c2c(nc(Oc3ccc4c(c3)OCO4)n2Cc2ccc(Br)cc2)n(C)c1=O do in these assays?
TPT1 inhibitor: -2

What do the screens show for `COc1ccc(C(=O)Nc2cccc(C(=O)N/N=C/c3ccc(OC)cc3OC)c2)cc1`?
TPT1 inhibitor: -1; HNF4A DNA FP: 0; CSN deneddyl inh: 2; Rpn11 block: 3; Rin1-Abl PPI inh: -1; Neddylation inh: 21

Results for Cc1ccccc1N1C(=O)C(Cc2ccc(F)cc2)S/C1=C(\C#N)C(N)=O (configuration not stated) ?
TPT1 inhibitor: 26*; HNF4A DNA FP: 3; CSN deneddyl inh: 3; Rpn11 block: 45*; Rin1-Abl PPI inh: 2; Neddylation inh: -2; TPT1 inh confirm: 7; RNase T1 counter: 11; Rpn11 inh conf: 6; MMP-2 counter: -12; Thrombin FP: 0

How did Cc1cccc(/C=N/c2sc3c(c2C#N)CCN(Cc2ccccc2)C3)c1O do in these assays?
TPT1 inhibitor: 58*; HNF4A DNA FP: 23; CSN deneddyl inh: 29; Rpn11 block: 50*; Rin1-Abl PPI inh: 0; Neddylation inh: -1; TPT1 inh confirm: 56*; RNase T1 counter: 69*; Rpn11 inh conf: 18; MMP-2 counter: -11; Thrombin FP: -7

What do the screens show for `Cc1cc2oc(=O)cc(CN3CCN(c4ccc(Cl)c(Cl)c4)CC3)c2cc1Cl`?
HNF4A DNA FP: 7; CSN deneddyl inh: -2; Rpn11 block: -8; Rin1-Abl PPI inh: -1; Neddylation inh: -3

How did Cn1cc([N+](=O)[O-])c(C(=O)NC2CCCC2)n1 do in these assays?
HNF4A DNA FP: 0; CSN deneddyl inh: 5; Rpn11 block: -1; Rin1-Abl PPI inh: 4; Neddylation inh: -4

Results for CCN(CC)c1ccc(/C=N/N=C(c2ccccc2)c2ccccc2)c(O)c1 ?
TPT1 inhibitor: 36*; HNF4A DNA FP: 29; CSN deneddyl inh: -9; Rpn11 block: 50*; Rin1-Abl PPI inh: -1; Neddylation inh: 9; TPT1 inh confirm: 98*; RNase T1 counter: 104*; Rpn11 inh conf: 0; MMP-2 counter: -22; Thrombin FP: -24

How did O=C(CSc1nc(-c2ccccc2)nc2ccccc12)Nc1cccc(C(=O)O)c1 do in these assays?
TPT1 inhibitor: -3; HNF4A DNA FP: -1; CSN deneddyl inh: -1; Rpn11 block: 3; Rin1-Abl PPI inh: -4; Neddylation inh: inactive

What do the screens show for `O=C(NN1C(=O)/C(=C/C=C/c2ccccc2)SC1=S)c1ccncc1`?
TPT1 inhibitor: 131*; HNF4A DNA FP: 79*; CSN deneddyl inh: 20; Rpn11 block: 71*; Rin1-Abl PPI inh: 3; Neddylation inh: 0; TPT1 inh confirm: 35*; RNase T1 counter: 47*; Rpn11 inh conf: -3; MMP-2 counter: 2; Thrombin FP: 19

What do the screens show for `COc1cc(/C=N/NC(=O)c2cncc(Br)c2)cc([N+](=O)[O-])c1O`?
TPT1 inhibitor: 44*; HNF4A DNA FP: 11; CSN deneddyl inh: 10; Rpn11 block: 68*; Rin1-Abl PPI inh: -3; Neddylation inh: -47; TPT1 inh confirm: 49*; RNase T1 counter: 64*; Rpn11 inh conf: 18; MMP-2 counter: 28; Thrombin FP: 7

How did CCOC(=O)CCCCC(=O)c1[nH]c(=O)[nH]c1C[n+]1ccccc1 do in these assays?
TPT1 inhibitor: -3

Results for CCCOCCc1nnc(N)s1 ?
TPT1 inhibitor: -2; HNF4A DNA FP: -1; CSN deneddyl inh: -3; Rpn11 block: 2; Rin1-Abl PPI inh: 2; Neddylation inh: 4

How did Nc1c(C(=O)O)sc2nc(-c3ccc(F)cc3)cc(-c3ccccc3)c12 do in these assays?
TPT1 inhibitor: 29*; HNF4A DNA FP: 18; CSN deneddyl inh: -1; Rpn11 block: 53*; Rin1-Abl PPI inh: -5; Neddylation inh: -23; TPT1 inh confirm: 13; RNase T1 counter: 22*; Rpn11 inh conf: 6; MMP-2 counter: 5; Thrombin FP: -3
